Measurements published in ChEMBL document CHEMBL1782051, “Synthesis and biological evaluation of novel gamma-carboline analogues of Dimebon as potent 5-HT6 receptor antagonists” (Bioorg Med Chem Lett, 2009).

Key:
Histamine H1 receptor [1] = molecular target: T1, Histamine H1 receptor (Homo sapiens, UniProt P35367); experiment: Antagonist activity at human histamine H1 receptor in SK-N-SH cells assessed as inhibition of histamine-induced calcium level increase during phase-1 compound incubated before histamine addition by Fura-2 based fluorometric assay; format: functional, cell-based
How it was run: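 H1 receptor Ca-dependent signalling was measured in SK-N-SH cells as blockade of histamine-induced calcium flow in phase-I. IC50 values were reported.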

[2] = molecular target: 5-hydroxytryptamine receptor 6 (Homo sapiens, UniProt P50406); experiment: Antagonist activity at human recombinant 5-HT6 receptor expressed in HEK293 cells assessed as inhibition of serotonin-induced intracellular cAMP accumulation by LANCE technique; format: functional, cell-based
How it was run: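 Cells continuously express recombinant human 5-HT6 receptors. Serotonin stimulation raises intracellular cyclic AMP, which was monitored continuously by LANCE technology. Read-out was inhibition of the serotonin-dependent cAMP response.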

Histamine H1 receptor [3] = molecular target: T1, Histamine H1 receptor; experiment: Antagonist activity at human histamine H1 receptor in SK-N-SH cells assessed as inhibition of histamine-induced calcium flow during phase-II compound dosed after histamine addition by Fura-2 based fluorometric assay; format: functional
Acetylcholinesterase = Acetylcholinesterase (Homo sapiens, UniProt P22303); experiment: Inhibition of AChE
Cholinesterase = Cholinesterase (Homo sapiens, UniProt P06276); experiment: Inhibition of BuChE
[4] = Inhibition of L-type calcium channel
[5] = Neuroprotective activity in cerebellum cell culture assessed as protection against beta-amyloid fragment Abeta (25-35)-induced neurotoxicity; format: functional, tissue-based
[6] = molecular target: Glutamate NMDA receptor (Rattus norvegicus) (UniProt P35439+Q00959+Q00960+Q00961+Q62645+Q8VHN2+Q9R1M7); experiment: Inhibition of NMDA receptor in rat brain cortical neurons assessed as blocking of NMDA-induced currents; format: tissue-based

Chain of 5-hydroxytryptamine receptor 6 (P50406 whole entry): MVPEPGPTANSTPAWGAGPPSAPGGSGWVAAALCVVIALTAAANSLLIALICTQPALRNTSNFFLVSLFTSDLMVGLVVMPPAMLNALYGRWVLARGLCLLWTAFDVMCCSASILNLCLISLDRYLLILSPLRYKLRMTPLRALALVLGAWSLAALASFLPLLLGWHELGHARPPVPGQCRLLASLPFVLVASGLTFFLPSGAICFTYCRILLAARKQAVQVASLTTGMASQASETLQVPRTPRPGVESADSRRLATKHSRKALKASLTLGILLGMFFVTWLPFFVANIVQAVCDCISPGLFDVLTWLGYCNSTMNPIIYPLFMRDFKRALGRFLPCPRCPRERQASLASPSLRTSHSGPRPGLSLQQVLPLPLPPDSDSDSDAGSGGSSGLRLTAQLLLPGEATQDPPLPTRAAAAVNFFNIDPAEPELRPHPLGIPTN
T1 sequence (P35367 whole entry): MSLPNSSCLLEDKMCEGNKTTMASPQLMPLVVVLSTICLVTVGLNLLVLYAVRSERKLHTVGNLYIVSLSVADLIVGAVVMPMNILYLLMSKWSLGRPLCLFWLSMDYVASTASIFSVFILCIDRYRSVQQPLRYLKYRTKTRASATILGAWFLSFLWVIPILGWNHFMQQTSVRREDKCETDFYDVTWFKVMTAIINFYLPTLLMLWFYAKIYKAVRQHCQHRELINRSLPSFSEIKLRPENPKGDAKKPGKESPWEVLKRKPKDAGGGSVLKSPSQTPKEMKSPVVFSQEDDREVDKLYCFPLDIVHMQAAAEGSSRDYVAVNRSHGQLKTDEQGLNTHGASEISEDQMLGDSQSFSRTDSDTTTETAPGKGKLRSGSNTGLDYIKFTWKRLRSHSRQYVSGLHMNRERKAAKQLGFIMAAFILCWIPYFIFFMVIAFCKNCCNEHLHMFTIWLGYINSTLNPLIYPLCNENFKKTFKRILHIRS
Chain of Acetylcholinesterase (P22303 whole entry): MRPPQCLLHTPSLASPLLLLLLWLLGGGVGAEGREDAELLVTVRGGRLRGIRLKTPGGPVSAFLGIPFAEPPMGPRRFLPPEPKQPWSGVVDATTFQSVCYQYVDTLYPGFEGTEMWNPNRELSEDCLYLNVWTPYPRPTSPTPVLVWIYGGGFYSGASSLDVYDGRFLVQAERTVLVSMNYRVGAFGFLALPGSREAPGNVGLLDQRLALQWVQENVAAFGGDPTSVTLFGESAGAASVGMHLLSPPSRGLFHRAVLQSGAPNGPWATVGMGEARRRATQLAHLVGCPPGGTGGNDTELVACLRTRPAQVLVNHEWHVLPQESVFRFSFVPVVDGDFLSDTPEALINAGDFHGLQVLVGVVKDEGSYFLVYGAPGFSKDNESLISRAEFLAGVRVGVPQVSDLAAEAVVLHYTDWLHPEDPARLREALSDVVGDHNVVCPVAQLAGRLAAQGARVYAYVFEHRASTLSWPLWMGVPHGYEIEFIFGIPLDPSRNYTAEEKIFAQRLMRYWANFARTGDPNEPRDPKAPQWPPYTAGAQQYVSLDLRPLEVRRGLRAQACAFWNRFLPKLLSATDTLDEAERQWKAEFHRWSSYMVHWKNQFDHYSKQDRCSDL
Chain of Cholinesterase (P06276 whole entry): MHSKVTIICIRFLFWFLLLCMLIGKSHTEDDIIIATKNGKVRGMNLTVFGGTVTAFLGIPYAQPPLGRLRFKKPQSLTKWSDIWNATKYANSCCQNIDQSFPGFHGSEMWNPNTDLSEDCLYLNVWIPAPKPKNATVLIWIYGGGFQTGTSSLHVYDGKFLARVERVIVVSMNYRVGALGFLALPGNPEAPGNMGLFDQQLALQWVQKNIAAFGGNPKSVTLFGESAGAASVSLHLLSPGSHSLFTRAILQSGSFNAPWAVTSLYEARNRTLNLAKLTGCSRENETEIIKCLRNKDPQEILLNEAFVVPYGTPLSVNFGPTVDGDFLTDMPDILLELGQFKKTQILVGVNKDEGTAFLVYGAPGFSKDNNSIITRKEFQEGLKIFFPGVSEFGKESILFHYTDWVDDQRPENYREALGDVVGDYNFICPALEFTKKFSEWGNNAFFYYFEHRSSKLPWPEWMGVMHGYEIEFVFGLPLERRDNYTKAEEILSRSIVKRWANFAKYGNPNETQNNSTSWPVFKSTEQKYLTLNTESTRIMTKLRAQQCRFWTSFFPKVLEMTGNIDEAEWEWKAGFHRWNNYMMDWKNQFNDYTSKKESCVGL

Row | SMILES | IC50 (Histamine H1 receptor [1]) | IC50 ([2]; read-out: IC50) | IC50 (Histamine H1 receptor [3]) | further results
1 | CN1CCc2c(c3cc(-c4cccnc4)ccc3n2CCc2ccccn2)C1 | 7160 nM | 43200 nM |  | 
2 | CN1CCc2c(c3cc(C(F)(F)F)ccc3n2CCc2ccccn2)C1 | 560 nM | 1590 nM | 1590 nM | 
3 | CN1CCc2c(c3cc(C(=O)O)ccc3n2CCc2ccncc2)C1 | > 10000 nM | > 10000 nM |  | 
4 | CN1CCc2c(c3cc(F)ccc3n2CCc2cccnc2)C1 | 650 nM | > 10000 nM | 930 nM | 
5 | CN1CCc2c(c3cc(C#N)ccc3n2CCc2ccccn2)C1 | 1290 nM | 7470 nM |  | 
6 | CN1CCc2c(c3cc(F)ccc3n2CCc2ccccn2)C1 | 940 nM | 2980 nM | 610 nM | 
7 | CN1CCc2c(c3cc(C(F)(F)F)ccc3n2CCc2cccnc2)C1 | > 10000 nM | 5800 nM |  | 
8 | Cc1ccc2c(c1)c1c(n2CCc2ccc(C)nc2)CCN(C)C1 [LATREPIRDINE] | 160 nM | 890 nM | 1580 nM | IC50 (Acetylcholinesterase): 45000 nM; IC50 (Cholinesterase): 7900 nM; IC50 [4]: 57000 nM; EC50 [5]: 25000 nM; ED50 [6]: 42000 nM
9 | CN1CCc2c(c3ccccc3n2CCc2ccccn2)C1 | 1820 nM | 15800 nM | 930 nM | 
10 | COc1ccc2c(c1)c1c(n2CCc2ccccn2)CCN(C)C1 | 4670 nM | 8360 nM |  | 
11 | Cc1ccc2c(c1)c1c(n2CCc2ccncc2)CCN(C2CCN(C)CC2)C1 | 7570 nM |  |  | IC50 ([2]; hek293): Not Active
12 | Cc1ccc2c(c1)c1c(n2CCc2ccccn2)CCN(C2CCN(C)CC2)C1 | > 10000 nM |  |  | IC50 ([2]; hek293): Not Active
13 | Cc1ccc2c(c1)c1c(n2CCc2cccnc2)CCN(C2CCN(C)CC2)C1 | 2790 nM |  |  | IC50 ([2]; hek293): Not Active

Further lines, with some results ahead:

Row | IC50 (Histamine H1 receptor [1]) | IC50 ([2]; read-out: IC50) | IC50 (Histamine H1 receptor [3]) | SMILES | further results
14 | 500 nM | 440 nM | 3160 nM | Cc1ccc2c(c1)c1c(n2CCc2cccnc2)CCN(C)C1 | 
15 | 120 nM | 8910 nM | 500 nM | CN1CCc2c(c3ccccc3n2CCc2ccncc2)C1 | 
16 | 220 nM | 6400 nM |  | CN1CCc2c(c3cc(C(F)(F)F)ccc3n2CCc2ccncc2)C1 | 
17 | 100 nM | 5990 nM | 410 nM | CN1CCc2c(c3ccccc3n2CCc2cccnc2)C1 | 
18 | 500 nM | 860 nM | 10000 nM | Cc1ccc2c(c1)c1c(n2CCc2ccccn2)CCN(C)C1 | 
19 | 320 nM | 2060 nM | 7940 nM | Cc1ccc2c(c1)c1c(n2CCc2cnccn2)CCN(C)C1 | 
20 | 120 nM | 3240 nM | 470 nM | CN1CCc2c(c3cc(F)ccc3n2CCc2ccncc2)C1 | 
21 | 390 nM | 4340 nM |  | COc1ccc2c(c1)c1c(n2CCc2ccncc2)CCN(C)C1 | 
22 | 110 nM | 10700 nM | 730 nM | Cc1ccc(CCn2c3c(c4cc(F)ccc42)CN(C)CC3)cn1 | 
23 | 120 nM | 1040 nM |  | CN1CCc2c(c3cc(Br)ccc3n2CCc2ccccn2)C1 | 
24 | 160 nM | 370 nM | 3980 nM | Cc1ccc2c(c1)c1c(n2CCc2ccncc2)CCN(C)C1 | 
